ChEMBL document CHEMBL3868627, “Radical scavenging and antibacterial activity of caffemides against gram positive, gram negative and clinical drug resistance bacteria” (Bioorg Med Chem Lett, 2016)

How the values were obtained:
Type in all cases: functional
[1] = test system: Staphylococcus aureus; experiment: Antibacterial activity against methicillin-resistant Staphylococcus aureus ATCC 43300 assessed as colony forming units at 50 ug/ml measured after 24 hrs by serial dilution method (reference value: 74 +/- 2 10^6CFU)
Method in brief: (§1)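 Bacteria were exposed to test compound over a range of µg/ml concentrations. Viable bacteria were counted by colony forming unit (CFU) assay at set time points (6 h and 24 h for M. smegmatis and S. aureus strains), and untreated bacteria served as the control. Percentage of population killed was calculated relative to the untreated control. Values are means ± S.D of three independent trials.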

[2] = test system: Mycolicibacterium smegmatis; experiment: Antibacterial activity against Mycobacterium smegmatis MC2 155 ATCC 700084 assessed as colony forming units at 10 ug/ml measured after 24 hrs by serial dilution method (reference value: 84 +/- 4.35 10^3CFU); method in brief: as §1
[3] = test system: Pseudomonas aeruginosa; experiment: Antibacterial activity against Pseudomonas aeruginosa PAO1 ATCC 15692 assessed as colony forming units at 200 ug/ml measured after 3 hr by serial dilution method (reference value: 141.66 +/- 7.5 10^8CFU)
[4] = test system: Mycolicibacterium smegmatis; experiment: Antibacterial activity against Mycobacterium smegmatis MC2 155 ATCC 700084 assessed as colony forming units at 500 ug/ml measured after 6 hrs by serial dilution method (reference value: 70 +/- 1.73 10^3CFU); method in brief: as §1
[5] = test system: Staphylococcus aureus; experiment: Antibacterial activity against methicillin-resistant Staphylococcus aureus ATCC 43300 assessed as colony forming units at 1 ug/ml measured after 6 hrs by serial dilution method (reference value: 64.33 +/- 3.51 10^6CFU); method in brief: as §1
[6] = test system: Pseudomonas aeruginosa; experiment: Antibacterial activity against Pseudomonas aeruginosa PAO1 ATCC 15692 assessed as colony forming units at 300 ug/ml measured after 1 hr by serial dilution method (reference value: 85.33 +/- 4.04 10^8CFU)
[7] = test system: Staphylococcus aureus; experiment: Antibacterial activity against Staphylococcus aureus ATCC 25923 assessed as colony forming units at 1 ug/ml measured after 6 hrs by serial dilution method (reference value: 65.66 +/- 3.51 10^6CFU)
[8] = test system: Pseudomonas aeruginosa; experiment: Antibacterial activity against Pseudomonas aeruginosa PAO1 ATCC 15692 assessed as colony forming units at 50 ug/ml measured after 1 hr by serial dilution method (reference value: 85.33 +/- 4.04 10^8CFU)
[9] = test system: Mycolicibacterium smegmatis; experiment: Bactericidal activity against Mycobacterium smegmatis MC2 155 ATCC 700084 at >200 ug/ml measured after 6 and 24 hrs by serial dilution method relative to control; method in brief: as §1
[10] = test system: Staphylococcus aureus; experiment: Antibacterial activity against methicillin-resistant Staphylococcus aureus ATCC 43300 assessed as colony forming units at 100 ug/ml measured after 24 hrs by serial dilution method (reference value: 74 +/- 2 10^6CFU); method in brief: as §1
[11] = test system: Mycolicibacterium smegmatis; experiment: Bactericidal activity against Mycobacterium smegmatis MC2 155 ATCC 700084 at 50 ug/ml measured after 24 hrs by serial dilution method relative to control; method in brief: as §1
[12] = test system: Pseudomonas aeruginosa; experiment: Antibacterial activity against Pseudomonas aeruginosa PAO1 ATCC 15692 assessed as colony forming units at 200 ug/ml measured after 1 hr by serial dilution method (reference value: 85.33 +/- 4.04 10^8CFU)
[13] = test system: Pseudomonas aeruginosa; experiment: Antibacterial activity against Pseudomonas aeruginosa PAO1 ATCC 15692 assessed as colony forming units at 100 ug/ml measured after 1 hr by serial dilution method (reference value: 85.33 +/- 4.04 10^8CFU)
[14] = test system: Staphylococcus aureus; experiment: Antibacterial activity against Staphylococcus aureus ATCC 25923 assessed as colony forming units at 200 ug/ml measured after 24 hrs by serial dilution method (reference value: 77.66 +/- 5.13 10^6CFU)
[15] = test system: Mycolicibacterium smegmatis; experiment: Antibacterial activity against Mycobacterium smegmatis MC2 155 ATCC 700084 assessed as colony forming units at 10 ug/ml measured after 6 hrs by serial dilution method (reference value: 70 +/- 1.73 10^3CFU); method in brief: as §1
[16] = test system: Staphylococcus aureus; experiment: Antibacterial activity against Staphylococcus aureus ATCC 25923 assessed as colony forming units at 100 ug/ml measured after 6 hrs by serial dilution method (reference value: 65.66 +/- 3.51 10^6CFU)
[17] = test system: Mycolicibacterium smegmatis; experiment: Antibacterial activity against Mycobacterium smegmatis MC2 155 ATCC 700084 assessed as colony forming units at 200 ug/ml measured after 24 hrs by serial dilution method (reference value: 84 +/- 4.35 10^3CFU); method in brief: as §1
[18] = test system: Pseudomonas aeruginosa; experiment: Antibacterial activity against Pseudomonas aeruginosa PAO1 ATCC 15692 assessed as colony forming units at 500 ug/ml measured after 1 hr by serial dilution method (reference value: 85.33 +/- 4.04 10^8CFU)
[19] = test system: Pseudomonas aeruginosa; experiment: Antibacterial activity against Pseudomonas aeruginosa PAO1 ATCC 15692 assessed as colony forming units at 100 ug/ml measured after 3 hr by serial dilution method (reference value: 141.66 +/- 7.5 10^8CFU)
[20] = test system: Staphylococcus aureus; experiment: Antibacterial activity against Staphylococcus aureus ATCC 25923 assessed as colony forming units at 200 ug/ml measured after 6 hrs by serial dilution method (reference value: 65.66 +/- 3.51 10^6CFU)
[21] = test system: Mycolicibacterium smegmatis; experiment: Antibacterial activity against Mycobacterium smegmatis MC2 155 ATCC 700084 assessed as colony forming units at 300 ug/ml measured after 24 hrs by serial dilution method (reference value: 84 +/- 4.35 10^3CFU); method in brief: as §1
[22] = test system: Mycolicibacterium smegmatis; experiment: Antibacterial activity against Mycobacterium smegmatis MC2 155 ATCC 700084 assessed as colony forming units at 300 ug/ml measured after 6 hrs by serial dilution method (reference value: 70 +/- 1.73 10^3CFU); method in brief: as §1
[23] = test system: Staphylococcus aureus; experiment: Antibacterial activity against Staphylococcus aureus ATCC 25923 assessed as colony forming units at 10 ug/ml measured after 24 hrs by serial dilution method (reference value: 77.66 +/- 5.13 10^6CFU)
[24] = test system: Staphylococcus aureus; experiment: Antibacterial activity against Staphylococcus aureus ATCC 25923 assessed as colony forming units at 10 ug/ml measured after 6 hrs by serial dilution method (reference value: 65.66 +/- 3.51 10^6CFU)
[25] = test system: Mycolicibacterium smegmatis; experiment: Antibacterial activity against Mycobacterium smegmatis MC2 155 ATCC 700084 assessed as colony forming units at 1 ug/ml measured after 24 hrs by serial dilution method (reference value: 84 +/- 4.35 10^3CFU); method in brief: as §1
[26] = test system: Pseudomonas aeruginosa; experiment: Antibacterial activity against Pseudomonas aeruginosa PAO1 ATCC 15692 assessed as colony forming units at 1 ug/ml measured after 3 hr by serial dilution method (reference value: 141.66 +/- 7.5 10^8CFU)
[27] = test system: Mycolicibacterium smegmatis; experiment: Antibacterial activity against Mycobacterium smegmatis MC2 155 ATCC 700084 assessed as colony forming units at 50 ug/ml measured after 24 hrs by serial dilution method (reference value: 84 +/- 4.35 10^3CFU); method in brief: as §1
[28] = test system: Staphylococcus aureus; experiment: Antibacterial activity against Staphylococcus aureus ATCC 25923 assessed as colony forming units at 500 ug/ml measured after 6 hrs by serial dilution method (reference value: 65.66 +/- 3.51 10^6CFU); method in brief: as §1

SMILES	Activity [1] [×10⁶ CFU]	Activity [2] [×10³ CFU]	Activity [3] [×10⁸ CFU]	Activity [4] [×10³ CFU]	Activity [5] [×10⁶ CFU]	Activity [6] [×10⁸ CFU]	Activity [7] [×10⁶ CFU]	Activity [8] [×10⁸ CFU]	Activity [9] [%]	Activity [10] [×10⁶ CFU]	Activity [11] [%]	Activity [12] [×10⁸ CFU]	Activity [13] [×10⁸ CFU]	Activity [14] [×10⁶ CFU]	Activity [15] [×10³ CFU]	Activity [16] [×10⁶ CFU]	Activity [17] [×10³ CFU]	Activity [18] [×10⁸ CFU]	Activity [19] [×10⁸ CFU]	Activity [20] [×10⁶ CFU]	other results
Cc1ccc(O)c(NC(=O)/C=C/c2ccc(O)c(O)c2)c1	26	58	38.33	0	61	0	26.33	43	100	15.66	45.6	14	23.33	0	42.66	14	15	0	69.66	4.66	Activity [21]: 0 ×10³ CFU; Activity [22]: 0 ×10³ CFU; Activity [23]: 63 ×10⁶ CFU; Activity [24]: 25.66 ×10⁶ CFU; Activity [25]: 62.66 ×10³ CFU; Activity [26]: 126 ×10⁸ CFU; Activity [27]: 45.66 ×10³ CFU; Activity [28]: 0 ×10⁶ CFU
O=C(/C=C/c1ccc(O)c(O)c1)Nc1ccccc1Nc1ccccc1	28.66	35.33	21.33	0	58	0	42	35	100	11.33	78.1	10.66	22.33	0	38.33	5	0	0	32.66	0	Activity [21]: 0 ×10³ CFU; Activity [22]: 0 ×10³ CFU; Activity [23]: 40 ×10⁶ CFU; Activity [24]: 40 ×10⁶ CFU; Activity [25]: 54 ×10³ CFU; Activity [26]: 115.33 ×10⁸ CFU; Activity [27]: 18.33 ×10³ CFU; Activity [28]: 0 ×10⁶ CFU
